In ChEMBL document CHEMBL4184339, “NMR Biochemical Assay for Oxidosqualene Cyclase: Evaluation of Inhibitor Activities on Trypanosoma cruzi and Human Enzymes” (J Med Chem, 2018):

Key:
[1] = Inhibition of Trypanosoma cruzi strain CL Brener C-terminal His6-tagged OSC expressed in Pichia pastoris GS115 using 2,3-oxidosqualene as substrate after 20 mins by 1H NMR method
Procedure, shortened: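 T. cruzi OSC was expressed in Pichia pastoris GS115, first grown in BMGY ([…]glycerol) at 30 °C for 3 days and then induced in BMMY (1% methanol) at 25 °C for 2 days. Cells were homogenized in Tris-HCl pH 7.5 with 250 mM NaCl. Purification buffers contained 0.2% Triton X-100 or 0.2–1.2% β-octylglucoside. The substrate, 2,3-oxidosqualene, was in 10 mM sodium phosphate buffer with varied inhibitor. Reactions started with 19 nM enzyme (final) and ran at 37 °C for 20 min. Lanosterol was quantified by 1H NMR with factor analysis, and IC50 was taken from a fit of the first-factor score.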

[2] = test system: Trypanosoma cruzi; assay: Parasiticidal activity against amastigote stage of Trypanosoma cruzi Tulahuen infected in mouse brain fibroblast assessed as time duration of effect at 9.6 microM preincubated for 5 days followed by another 10 days incubation with fresh compound; type: functional
[3] = test system: Trypanosoma cruzi; assay: Parasiticidal activity against amastigote stage of Trypanosoma cruzi Tulahuen infected in mouse brain fibroblast assessed as time duration of effect at 19.2 microM preincubated for 5 days followed by another 10 days incubation with fresh compound; type: functional
[4] = test system: Trypanosoma cruzi; assay: Parasiticidal activity against amastigote stage of Trypanosoma cruzi Tulahuen infected in mouse brain fibroblast assessed as time duration of effect at 10.9 microM preincubated for 5 days followed by another 10 days incubation with fresh compound; type: functional
[5] = test system: Trypanosoma cruzi; assay: Antiparasitic activity against epimastigote stage of Trypanosoma cruzi Tulahuen assessed as inhibition of parasite proliferation after 48 hrs by Alamar Blue assay; type: functional, organism-based
Procedure, shortened: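 Epimastigotes (one million per assay) were cultured in LIT medium with 10% newborn calf serum and co-incubated with compound. Afterwards, alamarBlue was added and fluorescence was read as a measure of viability.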

[6] = target: T1, Lanosterol synthase (Homo sapiens, UniProt P48449); assay: Inhibition of human C-terminal His6-tagged OSC expressed in Pichia pastoris GS115 using 2,3-oxidosqualene as substrate after 90 mins by 1H NMR method
T1 sequence (P48449 whole entry): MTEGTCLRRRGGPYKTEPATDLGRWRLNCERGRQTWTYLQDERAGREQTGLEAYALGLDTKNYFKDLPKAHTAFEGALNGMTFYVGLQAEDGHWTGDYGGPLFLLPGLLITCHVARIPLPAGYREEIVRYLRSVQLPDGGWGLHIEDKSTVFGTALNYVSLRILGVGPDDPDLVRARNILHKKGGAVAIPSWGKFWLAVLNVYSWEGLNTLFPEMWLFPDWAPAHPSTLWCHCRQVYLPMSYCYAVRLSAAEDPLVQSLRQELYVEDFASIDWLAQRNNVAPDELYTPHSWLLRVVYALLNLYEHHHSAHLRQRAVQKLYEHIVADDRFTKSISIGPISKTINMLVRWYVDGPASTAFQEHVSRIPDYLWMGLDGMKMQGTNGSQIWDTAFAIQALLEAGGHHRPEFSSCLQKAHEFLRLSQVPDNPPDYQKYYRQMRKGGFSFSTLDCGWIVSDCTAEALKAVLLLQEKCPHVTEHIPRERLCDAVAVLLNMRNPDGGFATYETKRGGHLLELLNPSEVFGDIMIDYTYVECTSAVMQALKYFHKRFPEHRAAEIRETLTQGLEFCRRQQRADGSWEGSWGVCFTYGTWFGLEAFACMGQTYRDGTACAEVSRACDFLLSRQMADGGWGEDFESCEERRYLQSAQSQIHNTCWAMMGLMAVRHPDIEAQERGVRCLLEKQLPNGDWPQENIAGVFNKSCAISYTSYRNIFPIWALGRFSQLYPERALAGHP
Procedure, shortened: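 Human OSC was expressed in Pichia pastoris GS115 using BMGY at 30 °C for 3 days, then BMMY methanol induction at 25 °C for 2 days. Purification included a Superdex 200 step, with buffers containing 0.2% Triton X-100 or 0.2–0.8% β-octylglucoside. Product was measured by NMR with factor analysis, and IC50 was fitted from the first-factor score.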

[7] = test system: Trypanosoma cruzi; assay: Parasiticidal activity against amastigote stage of Trypanosoma cruzi Tulahuen infected in mouse brain fibroblast assessed as time duration of effect at 21.8 microM preincubated for 5 days followed by another 10 days incubation with fresh compound; type: functional
[8] = Selectivity ratio of IC50 for human C-terminal His6-tagged OSC to IC50 for Trypanosoma cruzi strain CL Brener C-terminal His6-tagged OSC

C=CCN(C)CCCCCCOc1ccc(C(=O)c2ccc(Br)cc2)c(F)c1
IC50 [1]: 13 nM

O=C(Cn1ccnc1[N+](=O)[O-])NCc1ccccc1 [BENZNIDAZOLE]
Time [2]: 35 days
Time [3]: 53 days

CN(C)CCOc1ccc(OC2CCN(S(=O)(=O)c3ccc(F)cc3)CC2)cc1.Cl
Time [4]: 21 days
IC50 [5]: 2150 nM
IC50 [6]: 120 nM
IC50 [1]: 44 nM
Time [7]: 29 days
Ratio IC50 [8]: 2.7

CN(C)Cc1ccc(N2CCC(N(C)S(=O)(=O)c3ccc(Cl)cc3)CC2)cc1
IC50 [6]: 230 nM
IC50 [1]: 140 nM
Ratio IC50 [8]: 1.6

C=CCN(C)Cc1ccc(N2CCC(N(C)S(=O)(=O)c3ccc(Cl)cc3)CC2)cc1.Cl.Cl
Time [2]: 62 days
IC50 [5]: 110 nM
IC50 [6]: 16 nM
IC50 [1]: 42 nM
Time [3]: 80 days
Ratio IC50 [8]: 0.38
